Common to all, as to assay type: functional, cell-based
One experiment concerns A549. Briefly: Cytotoxicity against human A549 cells after 72 hrs by SRB assay. As to conditions: A549, 72 h. Summed up:
(§1)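 Adherent cells plated 24 h before treatment and exposed continuously to compound at 100, 10, 1 and 0.1 µM for 72 h. Cells were then fixed and stained with sulforhodamine B, and IC50 was determined. Amrubicin hydrochloride served as the positive control.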

In the next experiment the test system is HT-29. Briefly: Cytotoxicity against human HT-29 cells after 72 hrs by SRB assay. To be noted: HT-29, 72 h. Summed up: as §1
The next experiment has as its system K562. The experiment in a line: Cytotoxicity against human K562 cells after 72 hrs by SRB assay. To be noted: K562, 72 h.

The structures appear in SMILES notation. Structures can show the parent of a compound that is named as a salt.

Turning to `CC(=O)[C@]1(N)Cc2c(O)c3c(c(O)c2[C@@H](O[C@H]2C[C@H](O)[C@H](O)CO2)C1)C(=O)c1ccccc1C3=O` [AMRUBICIN HYDROCHLORIDE], the IC50 amounted to 0.94 µM in the experiment on A549, 4.57 µM in the experiment on HT-29 and 1.2 µM in the experiment with K562.

`CC1=C[C@@H]2O[C@]34O[C@@]5(CC[C@]6(C)C(=O)[C@](C)(O)[C@]2(OC1=O)[C@H]36)C[C@]12OC(=O)C[C@H]1O[C@@](C)(CO)[C@@H]2CC[C@@]5(O)C4=O` [SCHISANDILACTONE A]: the IC50 with A549, in the experiment with HT-29 and with K562 was above 100 µM each time.

Regarding `C[C@H]1C(=O)O[C@@H]2[C@H]1O[C@]1(C)[C@H]2[C@H]2[C@](C)(CC[C@]34C[C@]56OC(=O)C[C@H]5OC(C)(C)[C@@H]6C[C@H](O)[C@H]3C(=O)[C@@]2(O)O4)[C@@H]1O` [SCHISANDILACTONE B], the IC50 with A549, in the experiment on HT-29 and in the experiment on K562 was above 100 µM each time.

Take `C[C@H]1C(=O)O[C@@H]2[C@H]1O[C@@]1(C)C(=O)[C@@]3(C)CC[C@]45C[C@]67OC(=O)C[C@H]6OC(C)(C)[C@@H]7C[C@H](O)[C@H]4C(=O)[C@@](O)(O5)[C@H]3[C@@]21O` [SCHISANDILACTONE C]: the IC50 in the experiment on A549, with HT-29 and in the experiment with K562 was above 100 µM throughout.

For `C[C@H]1C(=O)O[C@@H]2[C@H]1O[C@@]1(C)C(=O)[C@@]3(C)CC[C@]45C[C@]67OC(=O)C[C@H]6OC(C)(C)[C@@H]7C[C@@H](O)[C@H]4C(=O)[C@@](O)(O5)[C@H]3[C@@]21O` [SCHISANDILACTONE D], the IC50 in the experiment on A549, with HT-29 and in the experiment on K562 was above 100 µM in each case.

Turning to `CC1=C[C@@H]([C@@H]2[C@H]3[C@](C)(C(=O)C[C@]45C[C@]67OC(=O)C[C@H]6O[C@@](C)(CO)[C@@H]7CC[C@@H]4[C@@H](O)[C@@]3(O)O5)C(=O)[C@]2(C)O)OC1=O` [SCHISANDILACTONE E], the IC50 with A549, in the experiment with HT-29 and in the experiment on K562 was above 100 µM each time.

In the case of `CC1=C[C@@H]([C@]2(O)[C@H]3[C@](C)(CC[C@]45C[C@]67OC(=O)C[C@H]6OC(C)(C)[C@@H]7C[C@@H](O)[C@H]4C(=O)[C@@]3(O)O5)C(=O)[C@]2(C)O)OC1=O` [SCHISANDILACTONE F], the IC50 in the experiment with A549, in the experiment on HT-29 and in the experiment on K562 was above 100 µM throughout.

For the compound `C[C@@H]1C(=O)O[C@H]2[C@@H]1O[C@]13O[C@@]4(CC(=O)[C@]5(C)C(=O)[C@](C)(O)[C@H]2[C@@H]51)C[C@]12OC(=O)C[C@H]1O[C@@](C)(CO)[C@@H]2CC[C@H]4[C@H]3O` [SCHISANDILACTONE G], the IC50 in the experiment with A549, in the experiment on HT-29 and in the experiment with K562 was above 100 µM in each case.

As for `C[C@@H]1C(=O)O[C@H]2[C@@H]1O[C@]13O[C@@]4(CC(=O)[C@]5(C)C(=O)[C@](C)(O)[C@@]2(O)[C@@H]51)C[C@]12OC(=O)C[C@H]1O[C@@](C)(CO)[C@@H]2CC[C@@H]4[C@H]3O` [SCHISANDILACTONE H], the IC50 in the experiment on A549, with HT-29 and in the experiment on K562 was above 100 µM in each case.

Turning to `C[C@@H]1C(=O)O[C@H]2[C@@H]1O[C@]13O[C@@]4(CC[C@]5(C)C(=O)[C@](C)(O)[C@H]2[C@H]15)C[C@]12OC(=O)C[C@H]1O[C@@](C)(CO)[C@@H]2CC[C@H]4C3=O` [SCHISANDILACTONE I], the half-inhibitory concentration (IC50) in the experiment on A549, in the experiment with HT-29 and in the experiment with K562 was above 100 µM in each case.

Take `C[C@@H]1C(=O)O[C@H]2[C@@H]1O[C@]13O[C@@]4(CC[C@]5(C)C(=O)[C@](C)(O)[C@@]2(O)[C@H]15)C[C@]12OC(=O)C[C@H]1O[C@@](C)(CO)[C@@H]2C[C@@H]1O[C@@]14C3=O` [SCHISANDILACTONE J]: the IC50 with A549, in the experiment with HT-29 and with K562 was above 100 µM in each case.

For the origin of these results see ChEMBL document CHEMBL1212905, “Schisanartane nortriterpenoids with diverse post-modifications from Schisandra propinqua” (J Nat Prod, 2010).
